{"data": "Published values of several laboratories", "target": "Serine/threonine-protein kinase BRSK1 (BRSK1, Homo sapiens, UniProt Q8TDC3)", "Sequence (Q8TDC3 1-778, as in one of the studies)": "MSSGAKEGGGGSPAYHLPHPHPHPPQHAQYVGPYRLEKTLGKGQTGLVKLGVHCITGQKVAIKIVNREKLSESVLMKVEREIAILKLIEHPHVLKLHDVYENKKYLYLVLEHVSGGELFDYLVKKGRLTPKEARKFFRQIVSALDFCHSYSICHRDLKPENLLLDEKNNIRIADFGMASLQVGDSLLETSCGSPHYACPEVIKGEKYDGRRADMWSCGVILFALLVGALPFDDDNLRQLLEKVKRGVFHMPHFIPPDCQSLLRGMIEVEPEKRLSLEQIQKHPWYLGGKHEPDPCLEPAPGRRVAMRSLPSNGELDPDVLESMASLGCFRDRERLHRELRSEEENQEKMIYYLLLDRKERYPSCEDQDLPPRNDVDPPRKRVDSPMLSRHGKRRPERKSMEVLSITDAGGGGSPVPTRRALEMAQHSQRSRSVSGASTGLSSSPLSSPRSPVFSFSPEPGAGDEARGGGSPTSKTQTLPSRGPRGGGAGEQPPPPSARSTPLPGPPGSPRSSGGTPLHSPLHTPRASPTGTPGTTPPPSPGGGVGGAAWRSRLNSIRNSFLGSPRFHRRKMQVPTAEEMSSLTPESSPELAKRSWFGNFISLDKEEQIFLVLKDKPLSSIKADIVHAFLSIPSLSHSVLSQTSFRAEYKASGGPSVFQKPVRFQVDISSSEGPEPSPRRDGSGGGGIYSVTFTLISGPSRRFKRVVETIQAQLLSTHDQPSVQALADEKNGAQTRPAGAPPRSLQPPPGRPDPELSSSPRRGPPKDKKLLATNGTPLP", "note": "Compare with care: the assays were run in different laboratories."}
{"SMILES": "Cc1cc(C)c(-n2ccn3nc(-c4cccnc4)cc23)cc1NC(=O)c1cc(C#N)cc(S(F)(F)(F)(F)F)c1", "read-out": "cell-free assay", "technique": "competition with immobilised ligand", "concentration": "0.1 µM", "measurement": "remaining binding", "result": "84%"}
{"SMILES": "Cc1sc(C(=O)NC2COC2)cc1-n1cc(NC(=O)Nc2c(F)cccc2Cl)cn1", "read-out": "enzyme activity", "action": "inhibitor", "concentration": "10 µM", "measurement": "remaining activity", "result": "87.8%"}
{"SMILES": "O=C(N1CCS(=O)(=O)CC1)N1C[C@H](c2ccc(OC(F)(F)F)cc2)C[C@H](c2nc(C3CC3)no2)C1", "read-out": "cell-free assay", "technique": "competition with immobilised ligand", "concentration": "1 µM", "measurement": "remaining binding", "result": "100%"}
{"SMILES": "FC(F)(F)Oc1cccc(-c2cnc3ccc(-c4ccncc4)nn23)c1", "read-out": "enzyme activity", "action": "inhibitor", "technique": "radiometric", "concentration": "1 µM", "measurement": "activity vs control", "result": "103%"}
{"SMILES": "COc1cc(Nc2cnc(C#N)c(O[C@H](C)CN(C)C)n2)ncc1-c1cnn(C)c1", "read-out": "enzyme activity", "action": "inhibitor", "technique": "radiometric", "concentration": "10 µM", "measurement": "remaining activity", "result": "53%"}
{"SMILES": "COc1cc2ncnc(Nc3ccc(F)c(Cl)c3)c2cc1OCCCN1CCOCC1", "read-out": "cell-free assay", "concentration": "0.5 µM", "measurement": "remaining signal", "result": "92.5%"}
{"SMILES": "CNC(=O)c1cc(Oc2ccc(NC(=O)Nc3ccc(Cl)c(C(F)(F)F)c3)cc2)ccn1", "read-out": "enzyme activity", "action": "inhibitor", "concentration": "0.3 µM", "measurement": "inhibition", "result": "17%"}
{"SMILES": "COc1cc2ncnc(Nc3ccc(Oc4ccccc4)c(C)c3C)c2cc1OC", "read-out": "enzyme activity", "action": "inhibitor", "concentration": "1 µM", "measurement": "inhibition", "result": "0%"}
{"SMILES": "Cc1cc(NC(=O)c2cccc3cc(-c4cccc5[nH]nc(N)c45)ccc23)ccc1F", "read-out": "enzyme activity", "action": "inhibitor", "concentration": "0.1 µM", "measurement": "activity vs control", "result": "123%"}
{"SMILES": "FC(F)c1nc2ccccc2n1-c1nc(N2CCOCC2)nc(N2CCOCC2)n1", "read-out": "enzyme activity", "action": "inhibitor", "concentration": "10 µM", "measurement": "remaining activity", "result": "161%"}
{"SMILES": "CC1=C(C#N)C(c2ccc3c(c2)c(NC(=O)c2ccccc2C)nn3C)C(C#N)=C(C)N1", "read-out": "cell-free assay", "technique": "competition with immobilised ligand", "concentration": "1 µM", "measurement": "remaining binding", "result": "100%"}
{"SMILES": "Nc1nc(Nc2ccc(S(N)(=O)=O)cc2)nn1C(=O)c1c(F)cccc1F", "read-out": "cell-free assay", "concentration": "0.5 µM", "measurement": "remaining signal", "result": "49.2%"}
{"SMILES": "Cc1ccc(Nc2nccc(N(C)c3ccc4c(C)n(C)nc4c3)n2)cc1S(N)(=O)=O", "read-out": "enzyme activity", "action": "inhibitor", "concentration": "10 µM", "measurement": "inhibition", "result": "36%"}
{"SMILES": "CCC(=N\\O)/C(C)=C/c1ccc(F)cc1", "read-out": "cell-free assay", "technique": "competition with immobilised ligand", "concentration": "1 µM", "measurement": "remaining binding", "result": "100%"}
{"SMILES": "COc1cc(Cl)c(C(=O)N[C@@H](CN[C@H]2CC[C@@H](N)CC2)Cc2ccc(C#N)cc2)cc1-c1ccc(CN[C@H](C)c2ccc(C)cc2)o1", "read-out": "enzyme activity", "action": "inhibitor", "concentration": "1 µM", "measurement": "remaining activity", "result": "100%"}
{"SMILES": "Cc1ccc(C(=O)Nc2ccc(CN3CCN(C)CC3)c(C(F)(F)F)c2)cc1C#Cc1cnc2cccnn12", "read-out": "enzyme activity", "action": "inhibitor", "concentration": "23.5 nM", "measurement": "remaining activity", "result": "83%"}
{"SMILES": "Cc1nc(Cc2cccc(C(F)(F)F)c2)sc1-c1ccc(C(N)=O)nc1", "read-out": "cell-free assay", "technique": "competition with immobilised ligand", "concentration": "1 µM", "measurement": "remaining binding", "result": "100%"}
{"SMILES": "CCN(CC)c1ccc(C2=NNC(=O)CC2C)cc1[N+](=O)[O-] (stereo not drawn)", "read-out": "enzyme activity", "action": "inhibitor", "concentration": "10 µM", "measurement": "remaining activity", "result": "131%"}
{"SMILES": "O=C1Nc2ccc(Cl)cc2C1=Cc1cc(Cl)c(O)c(Cl)c1", "read-out": "cell-free assay", "concentration": "0.5 µM", "measurement": "remaining signal", "result": "81.3%"}
{"SMILES": "CC(C)(C)c1nc2c(s1)c1nc(N)ncc1c1ccc(NS(=O)(=O)c3c(F)cccc3F)c(F)c12", "read-out": "enzyme activity", "action": "inhibitor", "technique": "radiometric", "concentration": "1 µM", "measurement": "remaining activity", "result": "102%"}
{"SMILES": "COc1cc(/C=C/C(=O)CC(=O)/C=C/c2ccc(O)c(OC)c2)ccc1O", "read-out": "enzyme activity", "action": "inhibitor", "concentration": "1 µM", "measurement": "activity vs control", "result": "92%"}
{"SMILES": "O=C(Nc1cccnn1)N1CCC(=Cc2cccc(Oc3ccc(C(F)(F)F)cn3)c2)CC1", "read-out": "cell-free assay", "technique": "competition with immobilised ligand", "concentration": "1 µM", "measurement": "remaining binding", "result": "73%"}
{"SMILES": "CC/C(=N\\NC(=O)NCc1cccc(O)c1)c1ccc(O)c(C)c1O", "read-out": "enzyme activity", "action": "inhibitor", "concentration": "0.1 µM", "measurement": "inhibition", "result": "1.7%"}
{"SMILES": "CCc1ccccc1C(=O)Nc1n[nH]c2c(C)c(F)c(C3C(C#N)=C(C)N(C)C(C)=C3C#N)cc12", "read-out": "cell-free assay", "technique": "competition with immobilised ligand", "concentration": "1 µM", "measurement": "remaining binding", "result": "55%"}
{"SMILES": "N[C@@H]1CCN(c2nccc(-c3cnn4ncccc34)n2)C1", "read-out": "binding", "concentration": "1 µM", "measurement": "remaining binding", "result": "100%"}
{"SMILES": "CCN(CC)CCNC(=O)c1c(C)[nH]c(/C=C2\\C(=O)Nc3ccc(F)cc32)c1C", "read-out": "enzyme activity", "action": "inhibitor", "concentration": "0.3 µM", "measurement": "inhibition", "result": "27%"}
{"SMILES": "C[C@H](c1ccnc(Nc2nc3ccc(-c4cc(N(C)C)ncn4)cc3[nH]2)c1)N1CCN(C(=O)CC(F)(F)F)CC1", "read-out": "cell-free assay", "technique": "competition with immobilised ligand", "concentration": "0.1 µM", "measurement": "remaining binding", "result": "100%"}
